Source: ChEMBL document CHEMBL1142436, “Design and synthesis of 4-substituted indolo[3,2-e][1,2,3]triazolo[1,5-a]pyrimidine derivatives with antitumor activity” (2008)

Assays:
Assay type in all cases: functional
[1] = test system: MCF7; experiment: Antitumor activity against human MCF7 cells at 0.1 mM after 48 hrs
Procedure, shortened: (§1)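 Prescreen run under the NCI Developmental Therapeutic Program. Agents were tested at a single concentration of 10^-4 M against a three-line panel (MCF7, NCI-H460, SF-268).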

[2] = test system: NCI-H460; experiment: Antitumor activity against human NCI-H460 cells at 0.1 mM after 48 hrs; procedure, shortened: as §1
[3] = test system: SF-268; experiment: Antitumor activity against human SF268 cells at 0.1 mM after 48 hrs; procedure, shortened: as §1

Row | Compound | Activity [1] | Activity [2] | Activity [3]
1 | Cn1c2ccccc2c2c(=O)n(CCCC(=O)O)c3c(-c4ccccc4)nnn3c21 | 80% | 95% | 87%
2 | CCOC(=O)CCCn1c(=O)c2c3ccccc3n(C)c2n2nnc(-c3ccccc3)c12 | 114% | 95% | 110%
3 | COC(=O)C(Cc1c[nH]cn1)NC(=O)CCCn1c(=O)c2c3ccccc3n(C)c2n2nnc(-c3ccccc3)c12 (centres undefined) | 116% | 117% | 128%
